What was measured:
[1] = melting temperature; fluorescence melt of hairpins on a sequencing array, two-state fit, raised by 9.35 °C to match UV melts; conditions: sodium 0.088 M
Method in brief: (§1)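 On a sequenced MiSeq flow cell, library hairpins with annealed Cy3 and quencher oligos were imaged for Cy3 fluorescence in 2.5 °C steps up to 60 °C, in 50 mM Na-HEPES pH 8.0, 25 mM NaCl. Normalisation used pre-quench Cy3 and control constructs. Bootstrapped two-state fits gave melting temperature and folding enthalpy, combined by inverse variance across four replicates and with fitted temperatures raised by 9.35 °C to match UV melts.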

[2] = folding enthalpy; higher = less favourable; fluorescence melt of hairpins on a sequencing array, two-state fit; conditions: sodium 0.088 M
Method in brief: as §1

Row | Sequence | Tm [1] | folding enthalpy [2]
1 | GCGAAGAGTCGC ((((....)))) | 48.4 °C | -11.8 kcal/mol
2 | GCAGTGCGAAAGCAAGGC ((..(((....)))..)) | 56.7 °C | -16.1 kcal/mol
3 | GTGATCGAAAGATCTCAC ((((((....)))..))) | 39.1 °C | -11.4 kcal/mol
4 | GGGGAGCGAAAGCTGCCC (((.(((....))).))) | 68.8 °C | -23.8 kcal/mol
5 | CGTACGGAAACGTAGACG ((((((....)))..))) | 36.6 °C | -17 kcal/mol
6 | GCTACAGGAAACTATAGC ((((.((....)).)))) | 31.7 °C | -12.1 kcal/mol
7 | GAACTCCGAAAGGACTTC (((.(((....))).))) | 29.7 °C | -19.5 kcal/mol
8 | GTACTTGGAAACAGGTAC ((((.((....)).)))) | 40.1 °C | -32.4 kcal/mol
9 | GGATGCCGAAAGGCTCC (((.(((....)))))) | 55 °C | -17.8 kcal/mol
10 | GCTATAGGAAACCATAGC (((((.(....).))))) | 35.6 °C | -29.8 kcal/mol
11 | GCCTCCGAAAGGAGAGGC ((((((....)))..))) | 54.8 °C | -20.4 kcal/mol
12 | GGCTCAGGAAACTGGGCC (((.(((....))).))) | 58.3 °C | -43.7 kcal/mol
13 | GTTGAACGAAAGTTAAAC (((.(((....))).))) | 41.2 °C | -26.9 kcal/mol
14 | GCACTCGAAAGAGTTTGC ((((((....)))..))) | 35.9 °C | -17.5 kcal/mol
15 | GCGGCCGCCCGC ((((....)))) | 63.2 °C | -17.1 kcal/mol
16 | GGCCGGCGAAAGCCAGCC (((.(((....))).))) | 68.1 °C | -22.4 kcal/mol
17 | GACTGCGAAAGCATCGTC ((((((....)))..))) | 47.1 °C | -12.2 kcal/mol
18 | GGCTCACGAAAGTGTGCC (((.(((....))).))) | 64.3 °C | -30.8 kcal/mol
19 | GATCGTACACACGATC ((((((....)))))) | 54.4 °C | -40.7 kcal/mol
20 | GGAAAAACGAAAGTTTCC (((..(((....)))))) | 35.6 °C | -14.9 kcal/mol
21 | GTCTCGGGAAACCGAAAC ((.((((....)))).)) | 34.7 °C | -15.4 kcal/mol
22 | GATAACCGAAAGGTCATC (((.(((....))).))) | 37.2 °C | -21.3 kcal/mol
23 | GATCTACATATAGATC ((((((....)))))) | 40.8 °C | -35.4 kcal/mol

Row | Sequence | Tm [1] | folding enthalpy [2]
24 | GATCACAGACGTGATC ((((((....)))))) | 57 °C | -37 kcal/mol
25 | GAGTGGACGAAAGTCCTC (((..(((....)))))) | 36 °C | -9.72 kcal/mol
26 | GATCGACCCCTCGATC ((((((....)))))) | 51.7 °C | -47.5 kcal/mol
27 | GATCGAGTGTTCGATC ((((((....)))))) | 51.9 °C | -34.8 kcal/mol
28 | GGCTGACGAAAGTCCGCC (((.(((....))).))) | 58.6 °C | -36.6 kcal/mol
29 | GGAAGCGAAAGCTATCC ((((((....))).))) | 40.9 °C | -14.6 kcal/mol
30 | GATCCTAAAAAGGATC ((((((....)))))) | 47.6 °C | -27.9 kcal/mol
31 | GTCACCGGAAACGATGAC ((((.((....)).)))) | 45.9 °C | -33.5 kcal/mol
32 | GATCGGTGGACCGATC ((((((....)))))) | 57.2 °C | -31.7 kcal/mol
33 | GATTCCGAAAGGATAATC ((((((....)))..))) | 31.8 °C | -15.5 kcal/mol
34 | GGGTATCGAAAGATCCCC (((.(((....))).))) | 50.2 °C | -22.7 kcal/mol
35 | GGCTATGGAAACATGGTC (.(.(((....))).).) | 35.7 °C | -23.9 kcal/mol
36 | GCCCGAGGAAACTCGAGC ((.((((....)))).)) | 48.4 °C | -31 kcal/mol
37 | GCTTCGCGAAAGCCTAGC (((..((....))..))) | 37.4 °C | -14.7 kcal/mol
38 | GATCATAAGTATGATC ((((((....)))))) | 47.7 °C | -33.6 kcal/mol
39 | GTTACTCGAAAGAGGAAC (((.(((....))).))) | 53.6 °C | -36.2 kcal/mol
40 | GATCAGCCCCCTGATC ((((((....)))))) | 48.2 °C | -36.2 kcal/mol
41 | GGCAGACGAAAGTCGCC (((.(((....)))))) | 65.2 °C | -23.1 kcal/mol
42 | GCGTACGAAAGTAGTCGC ((((((....)))..))) | 45.3 °C | -25.1 kcal/mol
43 | GATCTCTCGCGAGATC ((((((....)))))) | 51.4 °C | -42.2 kcal/mol
44 | GATCGGTCAGCCGATC ((((((....)))))) | 59.8 °C | -41.8 kcal/mol
45 | GCAGAGGGAAACCTTTGC (((.(((....))).))) | 45.2 °C | -32.9 kcal/mol
46 | GACTACGAAAGTAGTGTC ((((((....)))..))) | 50.4 °C | -15.4 kcal/mol

Row | Sequence | Tm [1] | folding enthalpy [2]
47 | GCTTCTCGAAAGAGTAGC (((.(((....))).))) | 47.9 °C | -31.1 kcal/mol
48 | GGGAATCGAAAGATCCCC (((.(((....))).))) | 51.5 °C | -24.9 kcal/mol
49 | GGTTAGCGAAAGCTGACC (((.(((....))).))) | 58.4 °C | -36.4 kcal/mol
50 | GTTCCGCGAAAGCGAAAC (((.(((....))).))) | 53.9 °C | -23.6 kcal/mol
51 | GGGTCTGGAAACAGATCC ((.((((....)))).)) | 51.9 °C | -43.7 kcal/mol
52 | CGACCGGAAACGGTCTCG ((((((....)))..))) | 38 °C | -8.29 kcal/mol
53 | GGTCCCGAAAGGGAACC ((((((....))).))) | 60.5 °C | -18.5 kcal/mol
54 | GCTGGCGAAAGCCTGAGC ((((((....)))..))) | 50.2 °C | -14.8 kcal/mol
55 | GTTTAGGGAAACTTAAGC (.(((.(....).))).) | 33.6 °C | -15.4 kcal/mol
56 | GACGATGGAAACATCGCC (.(((((....))))).) | 47.3 °C | -17.9 kcal/mol
57 | GATCTCGGAAACGAGGTC ((.((((....)))).)) | 50.2 °C | -50.8 kcal/mol
58 | GTGAACGAAAGTTGTCAC ((((((....)))..))) | 27.9 °C | -21.8 kcal/mol
59 | CGGACACGGAAACGTCCG (((..(((....)))))) | 47.6 °C | -26 kcal/mol
60 | GAAAACGAAAGTTCGTTC ((((((....)))..))) | 25.1 °C | -10.8 kcal/mol
61 | GAGTCGGGAAACTGACTC (((((.(....).))))) | 52.6 °C | -40.2 kcal/mol
62 | GTCACAGGAAACCGTGAC (((((.(....).))))) | 49.1 °C | -30.3 kcal/mol
63 | GCGAGGCGAAAGCGCCGC (((..((....))..))) | 63.8 °C | -12.5 kcal/mol
64 | GCAATCGAAAGATTTGC ((((((....))).))) | 44.2 °C | -27.6 kcal/mol
65 | GCTTCCGAAAGGATCAGC ((((((....)))..))) | 34 °C | -21.7 kcal/mol
66 | GCCACAGGAAACTGTGAC (.(((((....))))).) | 46 °C | -15.9 kcal/mol
67 | CGTTCCCGGAAACGGACG (((..(((....)))))) | 35.3 °C | -21.6 kcal/mol
68 | GATCGTTCCAACGATC ((((((....)))))) | 58.6 °C | -39.5 kcal/mol
69 | GCGATGCATCGC ((((....)))) | 59.6 °C | -32.1 kcal/mol

Row | Sequence | Tm [1] | folding enthalpy [2]
70 | GCCCTGCGAAAGCTGCGC ((.(.((....)).).)) | 40.2 °C | -16.9 kcal/mol
71 | GCGTGTTCGAAAGAACGC (((..(((....)))))) | 50.5 °C | -14.7 kcal/mol
72 | GGGTCCGGAAACGAACCC ((((.((....)).)))) | 49 °C | -31.9 kcal/mol
73 | GATCCGGGCTCGGATC ((((((....)))))) | 59.3 °C | -44.6 kcal/mol
74 | GTTGTTGGAAACAATAAC (((.(((....))).))) | 39.6 °C | -20.3 kcal/mol
75 | GCGTTGGACGC ((((...)))) | 52.7 °C | -19.5 kcal/mol
76 | GACGTCCGAAAGGATGTC (((.(((....))).))) | 60.1 °C | -42.9 kcal/mol
77 | GATCTTCAGGAAGATC ((((((....)))))) | 46.8 °C | -29 kcal/mol
78 | GCGAAGCGAAAGCTCGGC ((..(((....)))..)) | 43.5 °C | -8.3 kcal/mol
79 | GCATCGCGAAAGCTATGC ((((.((....)).)))) | 59 °C | -24.1 kcal/mol
80 | GCAGTGCGAAAGCTGTGC (((..((....))..))) | 50.2 °C | -19.4 kcal/mol
81 | GCAAACGAAAGTTAGTGC ((((((....)))..))) | 32.9 °C | -19.7 kcal/mol
82 | GATCGGCCCTCCGATC ((((((....)))))) | 56.7 °C | -39.9 kcal/mol
83 | GCGGTGTCCCGC ((((....)))) | 56.5 °C | -32.1 kcal/mol
84 | GCGCACGAAAGTGATCGC ((((((....)))..))) | 49.6 °C | -24.8 kcal/mol
85 | GGATGCGGAAACGCGTTC (.(.(((....))).).) | 41.5 °C | -17.4 kcal/mol
86 | GGGCTCGCGAAAGCGCCC (((..(((....)))))) | 56.5 °C | -15.7 kcal/mol
87 | GCATACGAAAGTAGGTGC ((((((....)))..))) | 40.4 °C | -27.1 kcal/mol
88 | GATCGTCTTTACGATC ((((((....)))))) | 55.2 °C | -34.3 kcal/mol
89 | GATCCCCTTAGGGATC ((((((....)))))) | 63.2 °C | -45 kcal/mol
90 | GATCTCGAGCGAGATC ((((((....)))))) | 53.3 °C | -48.4 kcal/mol
91 | CGCTTCCGGAAACGGGCG (((..(((....)))))) | 40 °C | -23.4 kcal/mol
92 | ACCTGGAAACAGGT (((((....))))) | 51.1 °C | -18.8 kcal/mol

Reference: the array DNA melting data of Ke et al. (doi:10.1101/2024.01.08.574731)
